Data reported in ChEMBL document CHEMBL1121584, “Soft drugs. 3. A new class of anticholinergic agents” (J Med Chem, 1980).

Experiments:
Type in all cases: functional
Felis catus [1] = species: Felis catus; assay: acetylcholine antagonist effect of compound on cat blood pressure at concentration 5.7*10e-7 in 10 min
Procedure, shortened: (§1)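 Adult cats under ip α-chloralose (80 mg/kg) plus pentobarbitone (6 mg/kg), bilaterally vagotomized and artificially respired. Carotid blood pressure was recorded. An iv acetylcholine dose giving 70–80% of maximal vasodepressor response was used. After iv test drug, acetylcholine responses were checked at 1 min and then every 2–3 min and expressed as % of control. Doses were given in mol/kg, escalating after recovery.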

Felis catus [2] = species: Felis catus; assay: acetylcholine antagonist effect of compound on cat blood pressure at concentration 5.7*10e-7 in 13 min; procedure, shortened: as §1
Felis catus [3] = species: Felis catus; assay: acetylcholine antagonist effect of compound on cat blood pressure at concentration 5.7*10e-7 in 17 min; procedure, shortened: as §1
Felis catus [4] = species: Felis catus; assay: acetylcholine antagonist effect of compound on cat blood pressure at concentration 5.7*10e-7 in 1 min; procedure, shortened: as §1
Felis catus [5] = species: Felis catus; assay: acetylcholine antagonist effect of compound on cat blood pressure at concentration 5.7*10e-7 in 21 min; procedure, shortened: as §1
Felis catus [6] = species: Felis catus; assay: acetylcholine antagonist effect of compound on cat blood pressure at concentration 5.7*10e-7 in 25 min; procedure, shortened: as §1
Felis catus [7] = species: Felis catus; assay: acetylcholine antagonist effect of compound on cat blood pressure at concentration 5.7*10e-7 in 29 min; procedure, shortened: as §1
Felis catus [8] = species: Felis catus; assay: acetylcholine antagonist effect of compound on cat blood pressure at concentration 5.7*10e-7 in 6 min; procedure, shortened: as §1
Felis catus [9] = assay: acetylcholine antagonist effect of compound on cat blood pressure at concentration 5.7*10e-8 mol/kg in 1 min; procedure, shortened: as §1
Felis catus [10] = species: Felis catus; assay: acetylcholine antagonist effect of compound on cat blood pressure at concentration 5.7*10e-8 in 3 min; procedure, shortened: as §1
Felis catus [11] = species: Felis catus; assay: acetylcholine antagonist effect of compound on cat blood pressure at concentration 5.7*10e-8 in 4 min
Procedure, shortened: (§2)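 Adult cats anesthetized ip with α-chloralose (80 mg/kg) plus sodium pentobarbitone (6 mg/kg), bilaterally vagotomized, artificially respired. Carotid arterial pressure recorded. Drugs given iv via brachial vein. Acetylcholine dose giving 70-80% of maximal vasodepressor response used throughout. Test drug injected, acetylcholine response checked 1 min later, then every ~2-3 min. Value is % of control vasodepressor response to acetylcholine.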

Felis catus [12] = species: Felis catus; assay: acetylcholine antagonist effect of compound on cat blood pressure at concentration 5.7*10e-8 in 5 min; procedure, shortened: as §2
Felis catus [13] = species: Felis catus; assay: acetylcholine antagonist effect of compound on cat blood pressure at concentration 5.7*10e-8 in 9 min; procedure, shortened: as §2
Felis catus [14] = species: Felis catus; assay: acetylcholine antagonist effect of compound on cat blood pressure at concentration 5.7*10e-7 in 4 min; procedure, shortened: as §1

C[N+]1(COC(=O)C(c2ccccc2)C2CCCC2)CCOCC1.[Cl-] (centres undefined)
Response (Felis catus [1]): 23% | Response (Felis catus [2]): 50% | Response (Felis catus [3]): 59% | Response (Felis catus [4]): 0% | Response (Felis catus [5]): 73% | Response (Felis catus [6]): 82% | Response (Felis catus [7]): 100% | Response (Felis catus [8]): 0% | Response (Felis catus [9]): 0% | Response (Felis catus [10]): 45% | Response (Felis catus [11]): 82% | Response (Felis catus [12]): 90% | Response (Felis catus [13]): 100% | Response (Felis catus [14]): 0%
